Compound activity: PubChem, The Scripps Research Institute Molecular Screening Center
SMARCA2 act = SMARCA2 function activation, primary screen; MG213 cells, MMTV-luciferase reporter, dexamethasone, overnight; activation, % at 9.1 µM; 370,000 compounds, 1% hits; in the data active = activation above about 7.8%;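 also: 0% = vehicle wells and 100% = reference activator wells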
NR2E3 ag-1 = NR2E3 (human) agonism. Q9Y5X4. GST-NR2E3/biotin-RetCOR TR-FRET, 1536-well. inhibition of corepressor binding, % at 4.78 µM. 320,000 compounds, 0.12% hits. AID 2300;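 active = percent inhibition above the cutoff of mean plus 3 SD of all tested compounds, set per screening campaign, cut at about 20% in these data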;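 also: 0% = DMSO wells and 100% = biotin wells as full block of FRET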
Target sequence (Q9Y5X4 whole entry, looked up): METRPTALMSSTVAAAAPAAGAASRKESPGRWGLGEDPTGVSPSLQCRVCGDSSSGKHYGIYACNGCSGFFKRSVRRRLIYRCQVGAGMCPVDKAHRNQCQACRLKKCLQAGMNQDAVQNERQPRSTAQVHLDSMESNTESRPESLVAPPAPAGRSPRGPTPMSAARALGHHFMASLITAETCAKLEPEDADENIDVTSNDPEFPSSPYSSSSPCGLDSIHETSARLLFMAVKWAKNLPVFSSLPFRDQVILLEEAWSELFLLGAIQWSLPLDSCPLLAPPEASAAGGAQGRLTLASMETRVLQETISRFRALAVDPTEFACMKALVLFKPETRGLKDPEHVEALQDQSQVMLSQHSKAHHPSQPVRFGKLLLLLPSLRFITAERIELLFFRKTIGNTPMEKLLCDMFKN
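System: GST-tagged NR2E3 plus biotinylated RetCOR corepressor; Buffer or medium: pH 7.5 Tris-based buffer; Probe or stimulus: RetCOR corepressor, biotinylated, 7 nM; Doses: compound at 4.8 µM, single dose; Schedule: 5 h incubation at 4 °C; Technique: time-resolved FRET; Evaluation: percent inhibition of TR-FRET ratio; Replication: one well per compound, singlicate testing.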
NR2E3 ag-2 = human photoreceptor-specific nuclear receptor agonism; 360,000 compounds, 0.35% hits; CHO-S Gal4-NCOR/VP16-NR2E3 two-hybrid, luciferase; Q9Y5X4; inhibition of corepressor binding, % at 3.98 µM;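 active = inhibition above the mean of all tested compounds plus 3 SD, cut at about 70% in these data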;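 also: 0% = DMSO with NR2E3 transfected cells and 100% = cells lacking NR2E3 construct; higher means lower luciferase signal from less NR2E3 corepressor binding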
NR2F2 inh = blocks human COUP-TFII nuclear receptor | P24468 | HEK293T NGFI-A luciferase reporter, luminescence | inhibition, % at 8.6 µM | 370,000 compounds, 0.7% hits | AID 686940;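 active = inhibition above a per-plate cutoff, mean inhibition of test wells between control levels plus 3 SD, cut at about 38% in these data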;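 also: cells cotransfected with COUP-TFII expression vector driving the NGFI-A reporter; 0% = median of COUP-TF2 test wells and 100% = reporter-only cells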
GalR3 antagonist = human GalR3 antagonism; O60755; HEK293 GalR3-CNG cAMP membrane potential fluorescence; galR3 body fused to GalR1 C-terminus; inhibition, % at 3 µM; 360,000 compounds, 0.44% hits; AID 651719;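 active = inhibition above the screen-wide average plus 3 SD, cut at about 13% in these data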;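 also: forskolin and galanin both at EC90 stimulate the cells; cAMP rise reported by CNG channel membrane potential dye signal; 0% = forskolin plus galanin with DMSO and 100% = forskolin alone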
Target sequence (O60755 1-299 limits assumed): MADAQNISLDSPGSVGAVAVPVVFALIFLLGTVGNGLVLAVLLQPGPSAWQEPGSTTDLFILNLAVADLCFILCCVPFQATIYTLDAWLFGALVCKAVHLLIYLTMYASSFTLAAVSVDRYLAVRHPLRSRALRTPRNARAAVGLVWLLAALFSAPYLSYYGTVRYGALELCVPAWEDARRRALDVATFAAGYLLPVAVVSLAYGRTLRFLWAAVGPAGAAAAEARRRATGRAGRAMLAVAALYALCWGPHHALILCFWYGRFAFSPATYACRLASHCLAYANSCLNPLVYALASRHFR
SMARCA2 act conf = confirmation of SMARCA2 (BRM) function activators. shares compounds with SMARCA2 act. MG213 cells, MMTV-luciferase with dexamethasone, luminescence, overnight; MG213 cells expressing E1A, Rb sequestered; DMSO wells 0%, reference activator 100%. activation, % at 9.1 µM. 3,500 compounds, 30% hits. AID 652260;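 active = activation above its plate's cutoff, the mean activation of tested wells plus 3 SD, cut at about 7.9% in these data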
GAL4-VP16 Luc = counter-screen for SMARCA2 activators: GAL4-VP16 luciferase reporter activation; shares compounds with SMARCA2 act; HEK293 GAL4-VP16 pG5luc reporter, luciferase luminescence; scaled: DMSO wells 0%, SAHA wells 100%; activation, % at 9.1 µM; 3,500 compounds, 41% hits;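 active = activation above the solvent-only control well mean plus 3 SD, averaged across control plates, cut at about 5.2% in these data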
An asterisk follows results filed as active; . = not tested or not shown. Shown are actives, neighbours in structure and some others; about 2.2% of the full set was active somewhere.

SMILES	SMARCA2 act	NR2E3 ag-1	NR2E3 ag-2	NR2F2 inh	GalR3 antagonist	SMARCA2 act conf	GAL4-VP16 Luc
COc1cc2c(cc1OC)-c1cc(OCc3cccnc3)nc(=O)n1CC2	3.3	.	24.9	-21.0	2.2	.	.
CCN(CCn1cccn1)C(=O)CCc1nnc(CCCc2ccccc2)o1	8.7*	5.7	-110.2	-19.8	0.5	10.7*	6.4*
CC(C)Nc1ccc(Nc2ccnc3cc4ccccc4cc23)cc1	12.3*	-5.1	-24.0	-18.6	-2.0	9.1*	-0.5
CN(C)c1ccc(/C=N/NC(=O)c2ccccn2)cc1	8.0*	-2.8	-129.1	-47.5	-3.6	6.3	7.5*
CCOc1ccc(NC(=O)c2ccc(OC)cc2)cc1	0.3	2.4	-47.6	-35.1	3.5	.	.
O=c1[nH]c2c(oc3ccccc32)c(=O)n1Cc1ccccc1	-2.0	.	-11.0	9.6	-11.9	.	.
Cc1cc(C(=O)Nc2ccc(Cl)cc2)n(-c2ccccc2)n1	5.0	-2.1	-57.2	-21.0	-8.2	.	.
CC(=O)Nc1ccc2c(=O)n(-c3ccccc3)sc2c1	9.8*	.	-37.0	2.9	2.0	7.5	1.6
COc1cc(C=O)ccc1OCc1ccccc1Br	14.8*	-0.2	-107.1	-30.6	-11.5	6.7	8.0*
COc1ccc2cc3cc(C(=O)NC(C)C)oc3nc2c1	9.1*	-2.2	-70.4	-28.2	-4.0	5.5	4.8
COc1ccc(COC(=O)N/N=C/c2cccs2)cc1	9.3*	-2.2	-20.4	-27.9	-6.7	3.0	3.4
CCOC(=O)N1CCN(C(=O)C[C@H]2C[C@@]3(C(=O)OC)C(=C[C@H](C(C)C)O[C@@H]3C3CC3)N(CCC3=CCCCC3)C2=O)CC1	-4.8	.	.	5.2	.	.	.
O=C(Cc1ccccc1)Nc1nc(-c2cccs2)cs1	11.5*	0.3	-52.8	-20.6	-3.7	3.5	6.4*
O=C(N/N=C\c1ccccn1)c1ccccc1O	13.3*	1.3	4.1	-12.2	-2.4	-9.9	11.2*
O=C(NCc1ccc(Cl)cc1)O[C@H]1CC[C@@]23CCCN2C(=O)CCC[C@H]3C1	.	.	.	-0.4	.	.	.
O=C(/C=C/Nc1cccc(O)c1)c1ccccc1	8.1*	-0.2	-173.9	-26.1	-1.8	6.4	8.1*
COc1cc2nc(Nc3ccc(C)c(Cl)c3)nc(N)c2cc1OC	9.5*	-1.2	-16.1	-0.6	-12.0	-6.6	-0.6
CN(C(=O)COC(=O)c1ccc2c(c1)OCO2)C1CCS(=O)(=O)C1 (stereo not drawn)	-0.5	0.4	5.0	-1.0	-2.1	.	.
CN1C2=N[C@H](c3ccc(Br)cc3)CC(=O)N2/C(=C\c2ccccc2)[C@@H]1c1ccccc1	.	.	.	-0.3	.	.	.
Cc1sc2nc(SCC(=O)Nc3cccc(C(=O)O)c3)[nH]c(=O)c2c1C	-1.3	.	-2.0	7.1	-2.3	.	.
Cc1cc(C)c2[nH]c(C(=O)Nc3ccc4c(c3)OCO4)cc2c1	8.0*	-2.4	-34.6	-19.0	-4.1	-0.4	3.4
Cc1ccsc1C(=O)Nc1ccc(OCc2ccccc2)cc1	8.6*	0.2	-112.7	-30.2	-4.1	4.5	6.6*
O=C1CCCC2=C1C1(CCCC1)N=C(Nc1nc3cc(Br)ccc3o1)N2	.	.	.	1.8	.	.	.
ClCCn1cnc2c(SCc3ccccc3Cl)ncnc21	5.6	.	-59.4	-89.2	-2.9	.	.
CCCc1ncc(C[n+]2ccccc2C)c(N)n1	9.1*	2.7	-28.3	2.0	.	-0.8	0.6
SMILES	SMARCA2 act	NR2E3 ag-1	NR2E3 ag-2	NR2F2 inh	GalR3 antagonist	SMARCA2 act conf	GAL4-VP16 Luc
Cc1ccc(-n2c(SCC(=O)Nc3ccc(OCc4ccccc4)cc3)nnc2-c2ccco2)cc1	-4.6	.	.	0.7	.	.	.
O=[N+]([O-])c1ccc2nc(-c3ccc(Cl)cc3)n(OCc3ccccc3)c2c1	10.8*	-2.7	-154.0	-46.4	-8.6	7.2	11.4*
CCN1/C(=C/c2ccc3cc(C)ccc3[n+]2CC)Sc2ccc3sccc3c21	.	-6.3	25.2	.	.	.	.
COc1cc(/C=C/c2nc3ccccc3c(=O)[nH]2)ccc1O	9.0*	.	-173.8	-51.0	-8.7	12.8*	12.2*
Cc1ccc(NC(=O)c2ccc(CS(=O)(=O)Cc3ccccc3C)o2)c(C)c1	-2.8	.	.	0.3	.	.	.
Clc1ccc([C@H]2OC[C@@]3(CNCc4ccccc4)CS[C@H](c4ccc(Cl)cc4)N23)cc1	.	.	.	-1.9	.	.	.
CC(C)(C)OC(=O)NC(Cc1ccccc1)C1CC(C#N)C(=O)O1 (stereo not drawn)	.	.	.	-6.1	.	.	.
Cc1ccsc1C(=O)Nc1ccc(C(=O)O)cc1	3.5	-4.3	-2.3	-4.3	2.0	.	.
O=C(CCCc1ccccn1)c1ccc(-c2ccccc2)cc1	8.6*	.	-81.7	-55.7	1.8	3.8	6.4*
O=C(Nc1nc2ncccn2c1-c1ccc(F)cc1)C1CC1	8.7*	.	.	-3.7	.	-2.3	0.0
O=C(Nc1nc(-c2cccc(Br)c2)cs1)Oc1ccccc1	8.4*	-2.9	-49.6	-18.1	-4.1	8.0*	4.4
CN1CCN(C(=O)c2cn(C)c3ccc(S(=O)(=O)N(C)C4CCCCC4)cc3c2=O)CC1	8.5*	-5.3	8.5	-52.0	2.7	-1.6	2.1
O=C(CSc1cccc[n+]1[O-])Nc1cc2c(cc1Cl)C(=O)c1ccccc1C2=O	12.1*	-1.1	-112.7	-52.3	-3.8	13.1*	7.3*
CCC(C)NC(=O)CN1C(=O)C2CCCCN2C(=O)c2ccccc21 (stereo not drawn)	-3.2	.	.	-24.1	.	.	.
CN(C)CCNC(=S)Nc1ccc(-c2nc3ccccc3[nH]2)cc1	8.3*	-6.5	-49.8	-26.1	-7.1	16.3*	5.9*
Cc1cccc(/C(N)=N/OC(=O)c2ccco2)c1	9.3*	0.1	-111.1	-19.7	-0.3	18.6*	11.4*
CCCc1cn(-c2ccc3c(c2)[C@@]2(CC(=O)N(C)C2c2ccccc2)C(=O)N3CC(C)C)nn1 (stereo partly drawn)	-4.4	.	.	-2.7	.	.	.
CCCC(=O)Nc1c2c(nc3ccccc13)N(c1ccccc1)CC2	.	-0.9	-15.9	.	.	.	.
O=C(NCCc1c[nH]c2ccccc12)OCc1cn(-c2cccc(Cl)c2)nn1	-2.3	.	.	-1.0	.	.	.
CN(C)c1cc(O)c(C(=S)Nc2ccccc2)c(N(C)C)c1	1.6	-3.4	-36.7	-6.6	0.4	.	.
